Key:
[1] = Selectivity for mouse uPA over plasmin
[2] = organism: Homo sapiens; assay: Selectivity index, IC50 for human plasmin/IC50 for human uPA
[3] = Inhibition of bovine trypsin; parameters: species or system Bos taurus
Method in brief: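 Bovine trypsin, approx. 5 mU, is preincubated with inhibitor for 15 min at 37 °C. BAPNA substrate is then added at 425 µM (Km 1 mM) in Tris pH 8.2. The pNA release rate is read at 405 nm, duplicate wells, and IC50 comes from a four-parameter logistic fit.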

[4] = Selectivity index, IC50 for bovine trypsin/IC50 for human uPA
[5] = organism: Homo sapiens; assay: Selectivity index, IC50 for recombinant tPA/IC50 for human uPA
[6] = Selectivity for mouse uPA over tPA
[7] = biological target: Thrombin and urokinase-type plasminogen activator (Homo sapiens) (UniProt P00734+P00749); assay: Selectivity index, IC50 for human thrombin/IC50 for human uPA; format: protein assay
[8] = biological target: Coagulation factor X (Bos taurus) (UniProt P00743); assay: Inhibition of bovine F10a at 250 uM
[9] = biological target: Plasminogen (Homo sapiens, UniProt P00747); assay: Inhibition of human plasmin
Method in brief: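 Plasmin from human plasma, approx. 5 mU, in Tris pH 7.4, with a 15-min 37 °C inhibitor preincubation. […] Initial rate is read at 405 nm, in duplicate, and IC50 is obtained by four-parameter logistic fitting.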

[10] = biological target: Tissue-type plasminogen activator (Homo sapiens, UniProt P00750); assay: Inhibition of recombinant tPA
Method in brief: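 Recombinant tPA, approx. 5 mU, in Tris pH 8.3, is preincubated with inhibitor for 15 min at 37 °C. S-2288 is then added at 1.25 mM (Km 1 mM). Absorbance change is read at 405 nm, in duplicate, and IC50 comes from a four-parameter logistic fit.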

[11] = biological target: Prothrombin (Homo sapiens, UniProt P00734); assay: Inhibition of human thrombin
Method in brief: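 Thrombin from human plasma, approx. 5 mU, in Tris pH 8.3, with a 15-min 37 °C inhibitor preincubation. […] Initial rate is read at 405 nm, duplicates, and IC50 is obtained by four-parameter logistic fitting.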

[12] = biological target: Urokinase-type plasminogen activator (Homo sapiens, UniProt P00749); assay: Inhibition of human uPA
[13] = Selectivity index, IC50 for bovine F10a/IC50 for human uPA
[14] = biological target: Coagulation factor X (Bos taurus, UniProt P00743); assay: Inhibition of bovine F10a
[15] = biological target: Coagulation factor X (Bos taurus) (UniProt P00743); assay: Inhibition of bovine F10a at 125 uM

Sequence of Coagulation factor X (Bos taurus) (P00743 41-180 limits assumed): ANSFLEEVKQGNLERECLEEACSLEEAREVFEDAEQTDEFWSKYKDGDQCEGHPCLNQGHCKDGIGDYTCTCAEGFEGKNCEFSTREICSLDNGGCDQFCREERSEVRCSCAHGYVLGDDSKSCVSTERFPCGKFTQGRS
Sequence of Coagulation factor X (Bos taurus) (P00743 234-492 limits assumed): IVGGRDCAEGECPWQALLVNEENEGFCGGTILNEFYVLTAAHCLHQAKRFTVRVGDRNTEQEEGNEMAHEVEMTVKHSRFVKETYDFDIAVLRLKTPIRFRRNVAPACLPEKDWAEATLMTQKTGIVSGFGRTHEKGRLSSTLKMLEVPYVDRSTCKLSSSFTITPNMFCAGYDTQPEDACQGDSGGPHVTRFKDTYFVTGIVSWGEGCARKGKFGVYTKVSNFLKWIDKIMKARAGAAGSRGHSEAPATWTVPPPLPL
Sequence of Tissue-type plasminogen activator (P00750 whole entry): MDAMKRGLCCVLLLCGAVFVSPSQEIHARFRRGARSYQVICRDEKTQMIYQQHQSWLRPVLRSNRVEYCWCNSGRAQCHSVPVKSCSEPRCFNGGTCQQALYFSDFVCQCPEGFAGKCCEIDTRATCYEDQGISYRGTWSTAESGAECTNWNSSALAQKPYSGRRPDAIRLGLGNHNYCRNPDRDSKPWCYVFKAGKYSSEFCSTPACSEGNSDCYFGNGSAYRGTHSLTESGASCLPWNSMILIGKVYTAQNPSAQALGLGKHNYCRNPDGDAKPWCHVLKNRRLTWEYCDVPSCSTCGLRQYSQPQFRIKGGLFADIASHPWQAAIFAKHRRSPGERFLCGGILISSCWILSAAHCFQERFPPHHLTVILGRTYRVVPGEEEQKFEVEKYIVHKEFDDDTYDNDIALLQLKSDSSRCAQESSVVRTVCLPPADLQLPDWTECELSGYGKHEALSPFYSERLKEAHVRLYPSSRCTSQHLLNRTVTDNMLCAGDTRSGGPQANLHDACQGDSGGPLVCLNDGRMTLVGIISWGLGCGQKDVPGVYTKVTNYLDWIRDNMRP
Sequence of Plasminogen (P00747 97-580 limits assumed): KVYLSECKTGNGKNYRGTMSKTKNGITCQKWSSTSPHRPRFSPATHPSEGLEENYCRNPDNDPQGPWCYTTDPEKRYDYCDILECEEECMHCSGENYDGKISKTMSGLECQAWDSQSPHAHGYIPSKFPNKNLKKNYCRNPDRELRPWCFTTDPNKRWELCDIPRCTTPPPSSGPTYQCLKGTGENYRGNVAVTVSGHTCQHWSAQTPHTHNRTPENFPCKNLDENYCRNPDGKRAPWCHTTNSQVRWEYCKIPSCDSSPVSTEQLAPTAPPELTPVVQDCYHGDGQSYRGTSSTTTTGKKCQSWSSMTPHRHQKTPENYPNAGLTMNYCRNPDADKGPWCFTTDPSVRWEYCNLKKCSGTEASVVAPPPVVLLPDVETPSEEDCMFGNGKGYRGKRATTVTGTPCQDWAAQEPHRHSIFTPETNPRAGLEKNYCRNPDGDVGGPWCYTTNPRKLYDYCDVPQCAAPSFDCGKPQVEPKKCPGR
Sequence of Plasminogen (P00747 581-810 limits assumed): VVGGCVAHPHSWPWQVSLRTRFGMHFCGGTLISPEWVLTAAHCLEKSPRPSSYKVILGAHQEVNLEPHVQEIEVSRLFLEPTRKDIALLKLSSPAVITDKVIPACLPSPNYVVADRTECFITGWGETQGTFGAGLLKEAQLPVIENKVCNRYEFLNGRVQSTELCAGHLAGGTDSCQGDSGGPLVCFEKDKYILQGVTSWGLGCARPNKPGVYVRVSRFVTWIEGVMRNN
Sequence of Coagulation factor X (P00743 41-180 limits assumed): as the sequence (P00743 41-180 limits assumed) above
Sequence of Coagulation factor X (P00743 234-492 limits assumed): as the sequence (P00743 234-492 limits assumed) above

CC(=O)Nc1ccc(OP(=O)(Oc2ccc(NC(C)=O)cc2)C(Cc2ccc(NC(=N)N)cc2)NC(=O)[C@H](C)NC(=O)[C@@H](CO)NC(=O)OCc2ccccc2)cc1 (stereo partly specified)
Selectivity ratio [1]: 5
Selectivity index [2]: 130
IC50 [3]: 200 nM
Selectivity index [4]: 30
Selectivity index [5]: 1000
Selectivity ratio [6]: 5
Selectivity index [7]: 200
inhibition [8]: 58%

Cc1ccccc1C(=O)N[C@H](CO)C(=O)N[C@@H](C)C(=O)NC(Cc1ccc(NC(=N)N)cc1)P(=O)(Oc1ccccc1)Oc1ccccc1 (stereo partly specified)
IC50 [9]: 7.2 µM
Selectivity index [2]: 1400
IC50 [3]: 140 nM
IC50 [10]: 5.5 µM
Selectivity index [4]: 30
Selectivity index [5]: 1100
IC50 [11]: 15.9 µM
IC50 [12]: 5 nM
Selectivity index [7]: 3200
inhibition [8]: 57%

C[C@H](NC(=O)[C@@H](CO)NC(=O)c1ccccc1)C(=O)NC(Cc1ccc(NC(=N)N)cc1)P(=O)(Oc1ccccc1)Oc1ccccc1 (stereo partly specified)
Selectivity index [2]: 3000
IC50 [3]: 400 nM
Selectivity index [4]: 80
Selectivity index [5]: 3000
Selectivity index [7]: 5400
inhibition [8]: 45%

Cc1ccc(C(=O)N[C@H](CO)C(=O)N[C@@H](C)C(=O)NC(Cc2ccc(NC(=N)N)cc2)P(=O)(Oc2ccccc2)Oc2ccccc2)cc1 (stereo partly specified)
IC50 [9]: 5 µM
Selectivity index [2]: 700
IC50 [3]: 160 nM
IC50 [10]: 16 µM
Selectivity index [4]: 23
Selectivity index [5]: 2300
IC50 [11]: 67 µM
IC50 [12]: 7 nM
Selectivity index [7]: 9600
inhibition [8]: 53%

Cc1cccc(C(=O)N[C@H](CO)C(=O)N[C@@H](C)C(=O)NC(Cc2ccc(NC(=N)N)cc2)P(=O)(Oc2ccccc2)Oc2ccccc2)c1 (stereo partly specified)
Selectivity index [2]: 1800
IC50 [3]: 160 nM
Selectivity index [4]: 40
Selectivity index [5]: 4000
Selectivity index [7]: 7700
inhibition [8]: 56%

C[C@H](NC(=O)[C@@H](CO)NC(=O)C1C2CC3CC(C2)CC1C3)C(=O)NC(Cc1ccc(NC(=N)N)cc1)P(=O)(Oc1ccccc1)Oc1ccccc1 (stereo partly specified)
IC50 [9]: 5 µM
Selectivity index [2]: 600
IC50 [3]: 160 nM
IC50 [10]: 8.6 µM
Selectivity index [4]: 20
Selectivity index [5]: 1000
IC50 [11]: 6 µM
IC50 [12]: 8 nM
Selectivity index [7]: 750
inhibition [8]: 62%

C[C@H](NC(=O)[C@@H](CO)NC(=O)c1ccccc1)C(=O)NC(Cc1ccc(N=C(N)N)cc1)P(=O)(Oc1ccccc1)Oc1ccccc1 (stereo partly specified)
IC50 [9]: 15 µM
IC50 [10]: 15 µM
IC50 [11]: 22 µM
IC50 [12]: 5 nM

C[C@H](NC(=O)[C@@H](CO)NS(=O)(=O)c1ccc(Br)cc1)C(=O)NC(Cc1ccc(NC(=N)N)cc1)P(=O)(Oc1ccccc1)Oc1ccccc1 (stereo partly specified)
IC50 [9]: 0.9 µM
Selectivity index [2]: 136
Selectivity index [13]: 9000
IC50 [3]: 240 nM
IC50 [10]: 3.7 µM
Selectivity index [4]: 36
Selectivity index [5]: 560
IC50 [14]: 58 µM
IC50 [11]: 2.98 µM
IC50 [12]: 6.6 nM
Selectivity index [7]: 451

C[C@H](NC(=O)[C@@H](CO)NC(=O)OCc1ccccc1)C(=O)NC(CCCNC(=N)N)P(=O)(Oc1ccccc1)Oc1ccccc1 (stereo partly specified)
IC50 [14]: 65 µM

C[C@H](NC(=O)[C@@H](CO)NC(=O)OCc1ccccc1)C(=O)NC(Cc1ccc(NC(=N)N)cc1)P(=O)(Oc1ccccc1)Oc1ccccc1 (stereo partly specified)
Selectivity index [2]: 470
IC50 [3]: 300 nM
Selectivity index [4]: 70
Selectivity index [5]: 1000
inhibition [15]: 43%
Selectivity index [7]: 4700

Cc1cccc(C)c1C(=O)N[C@H](CO)C(=O)N[C@@H](C)C(=O)NC(Cc1ccc(NC(=N)N)cc1)P(=O)(Oc1ccccc1)Oc1ccccc1 (stereo partly specified)
IC50 [9]: 4.2 µM
Selectivity index [2]: 700
IC50 [3]: 220 nM
IC50 [10]: 3.6 µM
Selectivity index [4]: 40
Selectivity index [5]: 600
IC50 [11]: 6.3 µM
IC50 [12]: 6 nM
Selectivity index [7]: 1000
inhibition [8]: 62%

C[C@H](NC(=O)[C@@H](CO)NS(=O)(=O)c1ccccc1)C(=O)NC(Cc1ccc(NC(=N)N)cc1)P(=O)(Oc1ccccc1)Oc1ccccc1 (stereo partly specified)
IC50 [9]: 1.9 µM
Selectivity index [2]: 740
IC50 [3]: 160 nM
IC50 [10]: 3.1 µM
Selectivity index [4]: 60
Selectivity index [5]: 1200
IC50 [11]: 4.9 µM
IC50 [12]: 2.6 nM
Selectivity index [7]: 1900
inhibition [8]: 64%

C[C@H](NC(=O)[C@@H](CO)NC(=O)OCc1ccccc1)C(=O)NC(Cc1ccc(N=C(N)N)cc1)P(=O)(Oc1ccccc1)Oc1ccccc1 (stereo partly specified)
IC50 [9]: 2 µM
IC50 [10]: 4.6 µM
IC50 [11]: 20 µM
IC50 [12]: 4.3 nM

— ChEMBL document CHEMBL1149362, “Diphenyl phosphonate inhibitors for the urokinase-type plasminogen activator: optimization of the P4 position” (J Med Chem, 2006)
